For 22 compounds, IC50, Ratio IC50 and Activity results are on record in ChEMBL document CHEMBL4196154, “Structure-Guided Design and Development of Potent and Selective Dual Bromodomain 4 (BRD4)/Polo-like Kinase 1 (PLK1) Inhibitors” (J Med Chem, 2018).

Usually IC50 stands for the midpoint of a concentration-inhibition curve.

Active and inactive are the calls of the source. The calls are words filed in the database; no cut-off is given here.

For assay [1], the target named is T1, Serine/threonine-protein kinase PLK1 (Homo sapiens, UniProt P53350). Briefly: Inhibition of human recombinant PLK1 by Z-Lyte assay.
T1 sequence (P53350 whole entry): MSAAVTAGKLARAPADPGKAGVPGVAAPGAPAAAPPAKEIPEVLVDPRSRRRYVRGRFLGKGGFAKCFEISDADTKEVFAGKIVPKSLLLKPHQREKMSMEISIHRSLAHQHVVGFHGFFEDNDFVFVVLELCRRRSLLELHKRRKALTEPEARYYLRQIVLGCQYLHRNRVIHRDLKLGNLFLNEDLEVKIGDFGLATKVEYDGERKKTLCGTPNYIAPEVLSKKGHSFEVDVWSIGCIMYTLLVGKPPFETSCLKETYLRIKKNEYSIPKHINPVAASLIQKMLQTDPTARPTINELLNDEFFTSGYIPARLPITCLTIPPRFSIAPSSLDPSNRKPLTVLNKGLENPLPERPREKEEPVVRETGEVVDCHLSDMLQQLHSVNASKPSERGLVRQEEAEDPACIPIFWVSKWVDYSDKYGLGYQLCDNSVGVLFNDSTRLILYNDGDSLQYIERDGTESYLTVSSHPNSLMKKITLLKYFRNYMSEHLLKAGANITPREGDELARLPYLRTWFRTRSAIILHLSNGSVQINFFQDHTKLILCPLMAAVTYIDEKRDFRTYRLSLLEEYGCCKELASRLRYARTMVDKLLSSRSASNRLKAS
The target of assay [2] is T2, Bromodomain-containing protein 4 (Homo sapiens, UniProt O60885). Briefly: Inhibition of BRD4-BD1 (unknown origin) incubated for 1 hr by AlphaScreen biotin-JQ1 competition assay. Background: Alpha assays give light when donor and acceptor beads are brought close together.
For assay [3], the target named is Bromodomain testis-specific protein (Homo sapiens, UniProt Q58F21). Description: Inhibition of BRDT-BD1 (unknown origin) incubated for 1 hr by AlphaScreen biotin-JQ1 competition assay. In short, it runs like this: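 BD protein at 40 nM, Ni-coated acceptor and streptavidin donor beads each 25 μg/mL. Buffer 50 mM HEPES, 150 mM NaCl, 0.1% BSA, 0.01% Tween20, pH 7.5. Compounds delivered in DMSO. Run under low light, read after 1 h at room temperature.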

Another assay is filed under the species Homo sapiens. Description: Selectivity index, ratio of IC50 for inhibition of BRD4-BD1 (unknown origin) to IC50 for human recombinant PLK1.
In another assay the test system is MOLM-13. Description: Induction of cell cycle arrest in human MOLM13 assessed as accumulation at G1/G2 phase at 1 uM incubated for 24 hrs by propidium iodide staining based flow cytometry. It is filed as functional. Put shortly:
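MOLM13 cells exposed to 1 μM compound for 24 h, then harvested, stained with propidium iodide and PI fluorescence measured on a flow cytometer for cell-cycle distribution.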
For orientation: Flow cytometry measures light scatter and fluorescence of single cells or particles in a stream.

For assay [4], the target named is Serine/threonine-protein kinase PLK2 (Homo sapiens) (UniProt Q9NYY3). Description: Inhibition of human PLK2 expressed in mammalian expression system assessed as remaining enzyme activity at 1 uM. In short, it runs like this: (§1)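 Single-concentration binding panel at 1 uM: BROMOscan (32 bromodomains) and KINOMEscan (468 kinases) competition-binding platforms. Reported as % of DMSO control.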
Chain of Serine/threonine-protein kinase PLK2 (Homo sapiens) (Q9NYY3 whole entry, looked up): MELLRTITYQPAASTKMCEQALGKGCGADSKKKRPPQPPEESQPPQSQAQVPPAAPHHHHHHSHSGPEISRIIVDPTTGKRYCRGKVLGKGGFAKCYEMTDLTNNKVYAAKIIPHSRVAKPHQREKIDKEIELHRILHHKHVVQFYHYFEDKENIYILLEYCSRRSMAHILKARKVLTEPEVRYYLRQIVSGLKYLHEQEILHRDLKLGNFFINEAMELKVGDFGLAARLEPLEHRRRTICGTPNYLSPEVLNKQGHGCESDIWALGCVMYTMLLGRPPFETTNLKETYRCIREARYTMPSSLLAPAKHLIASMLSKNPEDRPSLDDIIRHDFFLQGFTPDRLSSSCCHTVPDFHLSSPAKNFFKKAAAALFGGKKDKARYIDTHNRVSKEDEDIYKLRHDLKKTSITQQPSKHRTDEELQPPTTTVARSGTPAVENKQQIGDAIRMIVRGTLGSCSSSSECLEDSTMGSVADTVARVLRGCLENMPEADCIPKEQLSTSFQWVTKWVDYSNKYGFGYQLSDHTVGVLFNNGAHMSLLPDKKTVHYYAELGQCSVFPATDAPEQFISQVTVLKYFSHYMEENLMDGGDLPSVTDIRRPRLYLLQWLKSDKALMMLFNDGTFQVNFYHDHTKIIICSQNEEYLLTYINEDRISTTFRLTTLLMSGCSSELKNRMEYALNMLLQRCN

Assay [5] deals with T1, Serine/threonine-protein kinase PLK1. Briefly: Inhibition of human PLK1 expressed in mammalian expression system assessed as remaining enzyme activity at 1 uM. Put shortly:
as §1

For assay [6], the target named is T2, Bromodomain-containing protein 4. Briefly: Inhibition of human BRD4-BD1 expressed in bacterial expression system assessed as remaining activity at 1 uM. Put shortly:
as §1

The target in assay [7] is Serine/threonine-protein kinase PLK3 (Homo sapiens) (UniProt Q9H4B4). Briefly: Inhibition of human PLK3 expressed in mammalian expression system assessed as remaining enzyme activity at 1 uM. In short, it runs like this: as §1
Chain of Serine/threonine-protein kinase PLK3 (Homo sapiens) (Q9H4B4 whole entry, looked up): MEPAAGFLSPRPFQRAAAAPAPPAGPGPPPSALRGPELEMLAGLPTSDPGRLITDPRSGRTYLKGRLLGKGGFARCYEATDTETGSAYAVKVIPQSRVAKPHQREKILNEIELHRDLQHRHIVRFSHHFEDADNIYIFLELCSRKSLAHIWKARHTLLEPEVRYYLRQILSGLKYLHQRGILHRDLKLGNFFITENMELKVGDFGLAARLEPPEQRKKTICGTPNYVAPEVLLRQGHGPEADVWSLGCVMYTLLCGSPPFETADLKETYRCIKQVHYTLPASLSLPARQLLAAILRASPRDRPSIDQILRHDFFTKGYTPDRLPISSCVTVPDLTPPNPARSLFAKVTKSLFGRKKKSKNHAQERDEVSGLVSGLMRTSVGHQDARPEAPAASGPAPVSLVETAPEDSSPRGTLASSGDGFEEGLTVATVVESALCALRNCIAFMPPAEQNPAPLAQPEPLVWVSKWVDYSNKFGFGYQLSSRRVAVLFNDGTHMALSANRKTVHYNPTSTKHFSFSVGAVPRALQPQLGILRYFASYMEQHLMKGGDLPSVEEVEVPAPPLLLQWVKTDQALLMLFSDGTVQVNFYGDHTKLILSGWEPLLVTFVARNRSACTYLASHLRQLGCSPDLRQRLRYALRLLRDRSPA

Consider `COc1cc(C(=O)NC2CCN(C)CC2)ccc1Nc1ncc2c(n1)N(C(C)C)[C@H](C)C(=O)N2C`, for which the IC50 in [1] was found to be 25.2 nM; in assay [2] it was 421 nM; in assay [3] it was 978 nM.

Take `COc1cc(C(=O)NC2CCN(C)CC2)ccc1Nc1ncc2c(n1)N(C1CCCC1)CC(=O)N2C`: the figures for the IC50 in assay [1], in [2] and in assay [3] were 54.1 nM, 6630 nM and 26000 nM, respectively.

Take `CCC[C@@H]1C(=O)N(C)c2cnc(Nc3ccc(C(=O)NC4CCN(C)CC4)cc3OC)nc2N1C1CCCC1`: the Ratio IC50 in the assay filed under Homo sapiens is more than 250. For the same compound, the IC50 in assay [1] worked out at 9.9 nM; in assay [2], 2580 nM; in assay [3], 8470 nM.

On to `COc1cc(C(=O)NC2CCNCC2)ccc1Nc1ncc2c(n1)N(C1CCCC1)[C@H](C)C(=O)N2C`, for which the IC50 in [1] is 9 nM; in assay [2] it was 109 nM; in [3], 560 nM.

For `CC[C@@H]1C(=O)N(C)c2cnc(Nc3ccc(C(=O)NC4CCN(C)CC4)cc3OC)nc2N1C1CCCCC1`, the IC50 was found to be 4 nM in assay [1] and 650 nM in assay [2].

As for `COc1cc(C(=O)NC2CCN(C)CC2)ccc1Nc1ncc2c(n1)N(C1CCCCC1)[C@H](C)C(=O)N2C`, the IC50 worked out at 8.6 nM in [1], 310 nM in [2] and 750 nM in [3].

On to `CC[C@@H]1C(=O)Nc2cnc(Nc3ccc(C(=O)NC4CCN(C)CC4)cc3OC)nc2N1C(C)C`, for which the Ratio IC50 in the assay listed under Homo sapiens was more than 250. The IC50 in assay [1] is 2620 nM; in [2] it was more than 10000 nM.

With `C[C@@H]1C(=O)N(C)c2cnc(Nc3ccc(C(=O)NC4CCN(C)CC4)cc3OC3CCCC3)nc2N1C1CCCC1`, the outcome with MOLM-13 was Active. In addition, the IC50 was found to be 40 nM in [1], 28 nM in assay [2] and 102 nM in assay [3].

For the compound `COc1cc(C(=O)NCCc2ccccc2)ccc1Nc1ncc2c(n1)N(C1CCCC1)[C@H](C)C(=O)N2C`, the results for the IC50 in assay [1], in assay [2] and in assay [3] were 27 nM, 183 nM and 558 nM, respectively.

As to `COc1cc(C(=O)N2CCCCC2)ccc1Nc1ncc2c(n1)N(C1CCCC1)[C@H](C)C(=O)N2C`, the IC50 in assay [1] amounted to 95 nM; in assay [2] it was 94 nM; in assay [3] it was 369 nM.

In the case of `CC[C@@H]1C(=O)N(C)c2cnc(Nc3ccc(C(=O)NC4CCN(C)CC4)cc3OC)nc2N1C(C)C`, the IC50 was found to be 4 nM in assay [1] and 186 nM in assay [2].

Consider `CC[C@@H]1C(=O)Nc2cnc(Nc3ccc(C(=O)NC4CCN(C)CC4)cc3OC)nc2N1C1CCCCC1`, for which the Ratio IC50 in the assay filed under Homo sapiens was more than 250. The IC50 is 37.2 nM in [1] and more than 10000 nM in assay [2].

Turning to `COc1cc(C(=O)NC2CCCCC2)ccc1Nc1ncc2c(n1)N(C1CCCC1)[C@H](C)C(=O)N2C`, the values for the IC50 in assay [1], in [2] and in assay [3] were 160 nM, 107 nM and 378 nM, respectively.

With `COc1cc(C(=O)NC2CCN(C)CC2)ccc1Nc1ncc2c(n1)N(C(C)C)[C@H](CC(C)C)C(=O)N2C`, the IC50 in assay [1] was determined as 218 nM; in assay [2] it was 41900 nM.

`CN1CCC(NC(=O)c2ccc(Nc3ncc4c(n3)N(C3CCCC3)CC(=O)N4C)c(OC3CCCC3)c2)CC1`: the IC50 was 690 nM in [2] and 3540 nM in [3].

Take `COc1cc(C(=O)NC2CCN(C)CC2)ccc1Nc1ncc2c(n1)N(C1CCCC1)[C@@H](C)C(=O)N2C`: the IC50 was determined as 8.7 nM in assay [1], 107 nM in [2] and 229 nM in [3].

With `COc1cc(C(=O)NCCN(C)C)ccc1Nc1ncc2c(n1)N(C1CCCC1)[C@H](C)C(=O)N2C`, the IC50 came to 21 nM in [1], 104 nM in [2] and 392 nM in [3].

In the case of `C[C@H]1C(=O)N(C)c2cnc(Nc3ccc(C(=O)NC4CCN(C)CC4)cc3OC3CCCC3)nc2N1C1CCCC1`, the 50% inhibitory concentration (IC50) in assay [1] is 127 nM; in assay [2], 59 nM; in [3], 245 nM.

On to `CCC[C@@H]1C(=O)N(C)c2cnc(Nc3ccc(C(=O)NC4CCN(C)CC4)cc3OC3CCCC3)nc2N1C1CCCC1`, for which the IC50 was found to be 47 nM in assay [1], 596 nM in assay [2] and 1950 nM in [3].

For `COc1cc(C(=O)NC2CCN(C)CC2)ccc1Nc1ncc2c(n1)N(C1CCCC1)[C@H](C)C(=O)N2C`, the Activity in [4] was 0.3 to 0.5%; in assay [5], 0.3 to 0.5%; in assay [6], 12%; in assay [7], 0.3 to 0.5%. Further, the IC50 in [1] worked out at 1.1 nM; in [2], 84 nM; in [3], 342 nM.

Turning to `COc1cc(C(=O)NC2CCN(C)CC2)ccc1Nc1ncc2c(n1)N(C1CCOCC1)[C@H](CC(C)C)C(=O)N2C`, the IC50 in assay [1] was 322 nM; in assay [2], more than 50000 nM; in [3], more than 50000 nM.

In the case of `COC(=O)c1ccc(Nc2ncc3c(n2)N(C2CCCC2)[C@H](C)C(=O)N3C)c(OC2CCCC2)c1`, the figures for the IC50 in [1], in [2] and in assay [3] were 457 nM, 253 nM and 933 nM, respectively.
